Data published in ChEMBL document CHEMBL1151765, “Rational design of substituted diarylureas: a scaffold for binding to G-quadruplex motifs” (J Med Chem, 2008).
Activity calls are given as the source filed them. The rule behind the calls is not given here.

Assays:
MCF7 [1] = assay: Cytotoxicity against human MCF7 cells after 96 hrs by SRB assay; type: functional, cell-based; settings: MCF7, 96 h
MCF7 [2] = assay: Cytotoxicity against human MCF7 cells assessed as population doubling at 2 uM after 1 week […] relative to control; type: functional
In short: (§1)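 MCF7 cells (1×10^5) treated with sub-cytotoxic ligand concentrations for 1 week, biweekly dosing. Cells counted by haemocytometer; population doublings n = (log Pn – log P0)/log2. Values normalized to vehicle control (100%) ± sd, two independent concentrations per ligand.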

MCF7 [3] = assay: Cytotoxicity against human MCF7 cells assessed as population doubling at 3.50 uM after 1 week […] relative to control; type: functional; in short: as §1
[4] = Cytotoxicity against human WI38 cells after 96 hrs by SRB assay; type: cell-based; settings: WI-38, 96 h
MCF7 [5] = assay: Cytotoxicity against human MCF7 cells assessed as cell senescence at 3.5 uM after 1 week by beta-galactosidase assay; type: functional
[6] = Stabilization of d[G3(T2AG3)3] sequence of F21T telomeric G-quadruplex DNA assessed as change in melting temperature at 1 uM by FRET assay relative to BRACO-19 in presence of calf thymus DNA
In short: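 F21T FRET melting with ligand at 1µM in the presence of calf thymus DNA competitor at increasing bp concentrations. Retained stabilization, from three experiments, normalized to the ligand's ΔTm with no competitor (100%) ± normalized sd.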

A549 [7] = assay: Cytotoxicity against human A549 cells after 96 hrs by SRB assay; type: functional, cell-based; settings: A549, 96 h
[8] = Stabilization of d[C3G3CG3CGCGAG3AG4AG2] sequence of c-kit2 G-quadruplex DNA assessed as change in melting temperature at 1 uM by FRET assay
In short: (§2)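 Dual-labelled FAM/TAMRA oligos at 400nM in 60mM KCl potassium cacodylate buffer, pH 7.4, heated to 85 °C for 10 min, then cooled. Ligand added to 1µM; buffer alone as negative control. Excitation 450–495nm, emission read at 515–545nm every 0.5 °C from 30–100 °C. ΔTm is ligand Tm minus control Tm, from four experiments ± maximum sd; c-kit1 curves fitted to sigmoids.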

[9] = Stabilization of d[AGAG3AG2GCGCTG3AG2AG3GCT] sequence of c-kit1 G-quadruplex DNA assessed as change in melting temperature at 1 uM by FRET assay; in short: as §2
[10] = Stabilization of d[G3(T2AG3)3] sequence of F21T telomeric G-quadruplex DNA assessed as change in melting temperature at 1 uM by FRET assay
In short: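 Dual-labelled oligo (5′-FAM, 3′-TAMRA) at 400nM in FRET buffer (60mM KCl, K cacodylate, pH 7.4), heated to 85 °C for 10 min, cooled to room temperature. Ligand added from DMSO dilution. Excitation 450–495nm, emission 515–545nm, read every 0.5 °C from 30–100 °C. ΔTm from four experiments: averaged ligand Tm minus averaged buffer-control Tm, ± maximum sd.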

MCF7 [11] = assay: Cytotoxicity against human MCF7 cells assessed as cell senescence at 2 uM after 1 week by beta-galactosidase assay; type: functional
[12] = Stabilization of d[(TA)2GC(TA)2T6(TA)2]GC(TA)2 sequence of duplex DNA assessed as change in melting temperature at 1 uM by FRET assay; in short: as §2
A549 [13] = assay: Selectivity ratio of IC50 for human A549 cells to IC50 for human WI38 cells
Homo sapiens = organism: Homo sapiens; assay: Binding affinity to biotin-labeled human telomeric d[AG3(T2AG3)3] sequence by surface plasmon resonance analysis
In short: (§3)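 Streptavidin chip with 5′-biotinylated DNA immobilized to 350-400 RU; blank reference flow cell. Run in 10mM HEPES, 100mM KCl, 3mM EDTA, P20 surfactant, pH 7.3, 25°C. Ligand 1nM to 10µM (from 20mM DMSO stock) injected at 50µl/min for 5–10 min to steady state, then 10 min buffer dissociation; glycine pH 2.0 regeneration between cycles.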

[14] = target: T1, Telomerase reverse transcriptase (Homo sapiens, UniProt O14746); assay: Inhibition of telomerase by TRAP-LIG assay
[15] = Binding affinity to biotin-labeled d[CGA2T2CGTCTC2GA2T2CG] sequence of duplex DNA by surface plasmon resonance analysis; in short: as §3
MCF7 [16] = assay: Selectivity ratio of IC50 for human MCF7 cells to IC50 for human WI38 cells
[17] = target: T1, Telomerase reverse transcriptase; assay: Inhibition of telomerase at 50 uM by TRAP-LIG assay relative to control

T1 sequence (O14746 whole entry): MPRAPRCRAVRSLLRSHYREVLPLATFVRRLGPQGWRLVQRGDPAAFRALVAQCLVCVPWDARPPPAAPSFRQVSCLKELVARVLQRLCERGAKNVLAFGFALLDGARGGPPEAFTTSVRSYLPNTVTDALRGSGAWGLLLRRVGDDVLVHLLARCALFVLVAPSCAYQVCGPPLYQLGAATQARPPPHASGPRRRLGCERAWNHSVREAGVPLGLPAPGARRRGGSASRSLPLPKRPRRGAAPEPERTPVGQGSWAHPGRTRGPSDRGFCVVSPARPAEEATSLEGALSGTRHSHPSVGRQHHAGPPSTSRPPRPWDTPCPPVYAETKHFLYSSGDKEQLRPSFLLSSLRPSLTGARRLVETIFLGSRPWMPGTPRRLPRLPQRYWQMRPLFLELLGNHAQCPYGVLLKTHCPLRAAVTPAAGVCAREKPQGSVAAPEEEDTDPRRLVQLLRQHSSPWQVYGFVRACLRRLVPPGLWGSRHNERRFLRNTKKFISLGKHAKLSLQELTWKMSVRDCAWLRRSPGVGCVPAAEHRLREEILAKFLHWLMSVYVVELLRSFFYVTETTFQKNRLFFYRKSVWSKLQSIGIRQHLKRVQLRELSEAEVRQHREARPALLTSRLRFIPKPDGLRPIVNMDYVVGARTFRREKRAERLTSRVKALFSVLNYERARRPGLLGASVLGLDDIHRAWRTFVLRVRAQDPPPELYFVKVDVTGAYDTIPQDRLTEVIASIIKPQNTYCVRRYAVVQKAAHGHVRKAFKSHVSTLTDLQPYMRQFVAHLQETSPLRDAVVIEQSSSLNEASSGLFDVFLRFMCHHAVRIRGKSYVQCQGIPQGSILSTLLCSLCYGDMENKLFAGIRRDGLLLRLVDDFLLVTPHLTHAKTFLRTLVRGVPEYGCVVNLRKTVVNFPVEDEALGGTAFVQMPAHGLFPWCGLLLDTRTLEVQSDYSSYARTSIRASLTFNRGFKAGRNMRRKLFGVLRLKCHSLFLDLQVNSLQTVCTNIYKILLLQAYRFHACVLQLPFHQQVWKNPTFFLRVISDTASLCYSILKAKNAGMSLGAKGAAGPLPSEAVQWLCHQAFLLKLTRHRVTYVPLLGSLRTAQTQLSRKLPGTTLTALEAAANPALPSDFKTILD

Compound `O=C(CCN1CCCCC1)Nc1ccc(NC(=O)c2cccc(NC(=O)Nc3cccc(C(=O)Nc4ccc(NC(=O)CCN5CCCCC5)cc4)c3)c2)cc1` has an IC50 (MCF7 [1]) of 5.1 µM, an Activity (MCF7 [2]) of 89.2% and an Activity (MCF7 [3]) of 84.3%. The IC50 [4] was over 50 µM, the Activity (MCF7 [5]) was 1.33% and the Activity [6] was “Active”. The IC50 (A549 [7]) was over 50 µM, the change in melting temperature (ΔTm) [8] was 7.1 °C and the change in melting temperature (ΔTm) [9] was 7 °C. It also gave a change in melting temperature (ΔTm) [10] of 5.2 °C, an Activity (MCF7 [11]) of 1.29% and a change in melting temperature (ΔTm) [12] of 0.1 °C. For the same compound, the “Ratio IC50” value (A549 [13]) was 1.
`CN(C)c1ccc(Nc2c3ccc(NC(=O)CCN4CCCC4)cc3nc3cc(NC(=O)CCN4CCCC4)ccc23)cc1` gave a KA (Homo sapiens) of 31 ×10⁶ /M, an EC50 [14] of 6.3 µM and an IC50 [4] of 10.7 µM. The Activity [6] was “Active”, the change in melting temperature (ΔTm) [8] was 25.3 °C and the change in melting temperature (ΔTm) [9] was 20.1 °C. The KA [15] was 0.5 ×10⁶ /M, the Ratio IC50 (MCF7 [16]) was 4.3 and the change in melting temperature (ΔTm) [10] was 25.9 °C. The Activity [17] was “inactive”, the change in melting temperature (ΔTm) [12] was 11.2 °C and the Ratio IC50 (A549 [13]) was 4.5.
With `O=C(CN1CCCC1)Nc1cc(NC(=O)Nc2cc(NC(=O)CN3CCCC3)cc(C(=O)Nc3ccccc3)c2)cc(C(=O)Nc2ccccc2)c1` the IC50 (MCF7 [1]) was 21.9 µM, the IC50 [4] was 13.8 µM and the Activity [6] was “Active”. For the same compound, the IC50 (A549 [7]) was over 50 µM, the change in melting temperature (ΔTm) [8] was 8.7 °C and the change in melting temperature (ΔTm) [9] was 5.3 °C. The Ratio IC50 (MCF7 [16]) was 0.6, the change in melting temperature (ΔTm) [10] was 13.6 °C and the Ratio IC50 (A549 [13]) was 0.3.
Work on `O=C(CCN1CCOCC1)Nc1ccc(NC(=O)c2cccc(NC(=O)Nc3cccc(C(=O)Nc4ccc(NC(=O)CCN5CCOCC5)cc4)c3)c2)cc1` yielded an IC50 (MCF7 [1]) of 40.6 µM, an IC50 [4] of over 50 µM and an IC50 (A549 [7]) of over 50 µM. The change in melting temperature (ΔTm) [8] was 1.3 °C, the change in melting temperature (ΔTm) [10] was 1 °C and the change in melting temperature (ΔTm) [12] was 0.2 °C.
In the case of `CN(C)CCC(=O)Nc1ccc(NC(=O)c2cccc(NC(=O)Nc3cccc(C(=O)Nc4ccc(NC(=O)CCN(C)C)cc4)c3)c2)cc1`, the IC50 (MCF7 [1]) is reported as 12.2 µM, the IC50 [4] is reported as over 50 µM and the Activity [6] is reported as “Active”. It also gave an IC50 (A549 [7]) of over 50 µM, a change in melting temperature (ΔTm) [8] of 13.6 °C and a change in melting temperature (ΔTm) [9] of 2.9 °C. For the same compound, the change in melting temperature (ΔTm) [10] was 12.3 °C, the change in melting temperature (ΔTm) [12] was 0.1 °C and the “Ratio IC50” value (A549 [13]) was 1.
With `C[n+]1ccc(-c2c3nc(c(-c4cc[n+](C)cc4)c4ccc([nH]4)c(-c4cc[n+](C)cc4)c4ccc([nH]4)c(-c4cc[n+](C)cc4)c4nc2C=C4)C=C3)cc1` the Activity [17] was “inactive”.
In the case of `O=C(CN1CCCC1)Nc1cccc(NC(=O)c2cccc(NC(=O)Nc3cccc(C(=O)Nc4cccc(NC(=O)CN5CCCC5)c4)c3)c2)c1`, the IC50 (MCF7 [1]) is reported as 34.1 µM, the IC50 [4] is reported as 22.8 µM and the Activity [6] is reported as “Active”. The IC50 (A549 [7]) was over 50 µM, the change in melting temperature (ΔTm) [8] was 10.5 °C and the change in melting temperature (ΔTm) [9] was 3.4 °C. For the same compound, the change in melting temperature (ΔTm) [10] was 6.8 °C, the change in melting temperature (ΔTm) [12] was 0.3 °C and the “Ratio IC50” value (A549 [13]) was 0.5.
For `O=C(CCN1CCCC1)Nc1cc(NC(=O)Nc2cc(NC(=O)CCN3CCCC3)cc(C(=O)Nc3ccccc3)c2)cc(C(=O)Nc2ccccc2)c1`, the IC50 (MCF7 [1]) was 32.4 µM, the IC50 [4] was 16.2 µM and the Activity [6] was “Active”. It also gave an IC50 (A549 [7]) of 41.5 µM, a change in melting temperature (ΔTm) [8] of 12.9 °C and a change in melting temperature (ΔTm) [9] of 4.9 °C. For the same compound, the Ratio IC50 (MCF7 [16]) was 0.5, the change in melting temperature (ΔTm) [10] was 13.3 °C and the Ratio IC50 (A549 [13]) was 0.4.
